Experimental data taken from paper PMC10549236 (RSC Chemical Biology, 2023).

Tests used:
P. aeruginosa QS system = conditions: cited from earlier work
P. aeruginosa PAO1 = test: Mouse wound infection model; assay type: in vivo; conditions: 2 mg kg^−1 topical twice daily, 48 h post-infection
Procedure, shortened: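 Female BALB/c mice (6–8 weeks, 18–22 g, n = 5 per group) had hair removed and a ~2 mm × 2 mm excisional flank wound made. The wound received ~5 × 10^8 CFU of PBS-washed static overnight PAO1 in 10 μL. Test compound at 2 mg kg−1 in cream was applied topically twice daily; vehicle cream served as control. At 48 h post-infection lesions were excised, homogenised and serially diluted for CFU.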

pyocyanin = test: Pyocyanin secretion assay; assay type: cell-based, Pseudomonas aeruginosa; conditions: 0.08 μM, 20 h
Procedure, shortened: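 P. aeruginosa was cultured with 0.08 μM test compound at 37 °C for about 20 h to OD600 2. Pigment was extracted from about 10 mL of supernatant with chloroform, back-extracted into 0.2 M HCl, and pyocyanin read at A520.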

P. aeruginosa biofilm = test: Biofilm inhibition assay; assay type: cell-based, Pseudomonas aeruginosa; conditions: 0.08 μM, 48 h, static, versus negative control
[1] = tested on: P. aeruginosa established biofilms; test: Biofilm eradication assay; assay type: cell-based, Pseudomonas aeruginosa; conditions: 40 μM, third day, 48 h-old biofilm, control = 100%
Procedure, shortened: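 P. aeruginosa was grown in M9 in 6-well plates at 37 °C for 48 h to form mature biofilm. Test compound was then added at 10, 20 or 40 μM and culture continued 2 or 3 days. Wells were PBS-washed ×3, dried, stained with 0.1% crystal violet for 15 min, rinsed, solubilised in 30% acetic acid and read at A595. Untreated was set to 100%; triplicates.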

P. aeruginosa = test: Bacterial viability assay; assay type: cell-based, Pseudomonas aeruginosa
Procedure, shortened: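 Broth dilution in 96-well plates. Test compound at 0.5–6 μg mL−1 in 0.5 μg mL−1 steps was mixed 1:1 by volume with log-phase P. aeruginosa at 10^6 CFU mL−1 and incubated at 37 °C for 22–24 h. Growth was read as OD600, with wells in duplicate.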

[2] = tested on: hitAB gene knockout P. aeruginosa mutant (ΔhitAB); test: Gallium uptake assay by ICP-MS, ΔhitAB mutant; assay type: cell-based, Pseudomonas aeruginosa; conditions: 0.16 μM, ICP-MS over time
Procedure, shortened: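 Wild-type and ΔhitAB P. aeruginosa overnight cultures were diluted to OD600 0.1 with 0.16 μM test compound. 5 mL aliquots were taken hourly up to 5 h. Pellets were washed ×3 in PBS with 1 mM EDTA, digested in 70% nitric acid at 60 °C for 2 h, diluted to 2% HNO3 and analysed for gallium by ICP-MS.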

## O=c1cc(-c2ccccc2)oc2cc(O)cc(O)c12 [Chrysin]
P. aeruginosa QS system
  Activity against P. aeruginosa QS system: antagonists against P. aeruginosa QS system

## O=[N+]([O-])[O-].O=[N+]([O-])[O-].O=[N+]([O-])[O-].[Ga+3] [Ga(NO3)3]
P. aeruginosa PAO1
  Lower number of CFU of P. aeruginosa compared to the control group: 2 log
pyocyanin
  Decrease in pyocyanin secretion: 47%
P. aeruginosa biofilm
  Reduction of biofilm formation: approximately 50%
[1]
  Biofilms remained: 30%
P. aeruginosa
  IC50: 3.11 µg/mL
[2]
  Gallium uptake rate of ΔhitAB mutant compared to WT: significantly abrogated

## O=c1cc(-c2ccccc2)oc2cc(O)c(O)c(O)c12 [Baicalein]
P. aeruginosa QS system
  Activity against P. aeruginosa QS system: antagonists against P. aeruginosa QS system

## O=C1C[C@@H](c2ccc(O)cc2)Oc2cc(O)cc(O)c21 [Naringenin]
P. aeruginosa QS system
  Activity against P. aeruginosa QS system: antagonists against P. aeruginosa QS system
